ChEMBL document CHEMBL4715691, “Synthesis of Triphenylethylene Bisphenols as Aromatase Inhibitors That Also Modulate Estrogen Receptors” (J Med Chem, 2016)

What was measured:
[1] = target: Estrogen receptor beta (Homo sapiens) (UniProt Q92731); experiment: Displacement of ES2 from recombinant human ER-beta at 100 uM incubated for 2 hrs by fluorescence based assay relative to control
Outline: (§1)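 Fluorescence polarization competition: test compound at 100 μM, 9 nM ES2 with 20 nM recombinant human ER-β in ES2 screening buffer (100 mM potassium phosphate, 100 µg/mL BGG, 0.02% NaN₃). Incubated 2 h protected from light, ex/em 485/530. Percent of remaining polarization versus vehicle control. Means of at least three experiments.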

MCF7 [2] = experiment: Selective estrogen receptor modulator activity in human MCF7 cells assessed as E2-induced progesterone receptor mRNA expression level at 1 uM incubated for 24 hrs by real time PCR analysis (reference value: 100%); assay type: cell-based; settings: filed as modulator
Outline: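 MCF-7 cells grown in MEM with 10% FBS, then held 72 h in charcoal-stripped FBS. […] Genomic DNA removed, RNA extracted, PGR mRNA measured by real-time PCR (40 cycles) from Ct values.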

[3] = target: T1, Estrogen receptor (Homo sapiens) (UniProt P03372); experiment: Displacement of ES2 from recombinant human ER-alpha at 100 uM incubated for 2 hrs by fluorescence based assay relative to control
T1 sequence (whole entry): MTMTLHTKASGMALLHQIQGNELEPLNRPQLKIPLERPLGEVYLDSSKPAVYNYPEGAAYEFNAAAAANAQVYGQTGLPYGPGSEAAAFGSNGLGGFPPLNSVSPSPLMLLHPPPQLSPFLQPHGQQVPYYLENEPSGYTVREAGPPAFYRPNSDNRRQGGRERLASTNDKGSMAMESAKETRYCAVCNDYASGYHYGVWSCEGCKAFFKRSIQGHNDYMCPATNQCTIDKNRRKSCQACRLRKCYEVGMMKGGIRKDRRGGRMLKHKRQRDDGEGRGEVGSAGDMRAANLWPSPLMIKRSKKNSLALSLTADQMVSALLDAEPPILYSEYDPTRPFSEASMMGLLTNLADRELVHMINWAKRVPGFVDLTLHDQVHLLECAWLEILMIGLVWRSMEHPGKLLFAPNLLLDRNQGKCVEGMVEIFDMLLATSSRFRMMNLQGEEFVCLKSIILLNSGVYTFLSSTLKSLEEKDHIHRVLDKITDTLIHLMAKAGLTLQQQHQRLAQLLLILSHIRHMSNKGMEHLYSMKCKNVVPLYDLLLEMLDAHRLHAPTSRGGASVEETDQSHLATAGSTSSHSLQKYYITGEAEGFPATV
Outline: as §1, with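 “30” for “20”, “ER-α” for “ER-β”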

MCF7 [4] = experiment: Antagonist activity at estrogen receptor in human MCF7 cells assessed as E2-induced progesterone receptor mRNA expression level at 1 uM incubated for 24 hrs by real time PCR analysis (reference value: 100%); assay type: cell-based; set-up: scale not given: the % may be the effect or the level left; settings: filed as antagonist
Outline: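 ER-positive MCF-7 cells grown in MEM with 10% FBS, 37 °C, 5% CO2, then preconditioned 72 h in charcoal-stripped FBS. […] RNA extracted after genomic DNA removal; PGR mRNA quantified by real-time PCR from threshold cycle, 40 cycles.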

Chain of Estrogen receptor beta (Homo sapiens) (Q92731 whole entry): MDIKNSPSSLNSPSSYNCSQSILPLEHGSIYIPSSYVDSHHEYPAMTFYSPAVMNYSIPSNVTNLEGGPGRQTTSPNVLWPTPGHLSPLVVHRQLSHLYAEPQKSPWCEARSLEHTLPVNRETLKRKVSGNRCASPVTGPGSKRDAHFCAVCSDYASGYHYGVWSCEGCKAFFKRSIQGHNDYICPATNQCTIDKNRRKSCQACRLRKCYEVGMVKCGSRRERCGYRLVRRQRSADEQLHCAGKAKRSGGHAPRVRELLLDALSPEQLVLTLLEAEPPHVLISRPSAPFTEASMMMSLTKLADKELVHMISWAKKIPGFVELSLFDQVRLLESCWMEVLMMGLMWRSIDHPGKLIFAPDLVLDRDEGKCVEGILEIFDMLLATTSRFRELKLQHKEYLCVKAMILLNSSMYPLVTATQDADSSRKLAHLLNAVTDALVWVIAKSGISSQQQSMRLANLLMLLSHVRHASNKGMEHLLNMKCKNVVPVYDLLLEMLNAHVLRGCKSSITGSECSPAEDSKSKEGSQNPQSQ

| Compound | inhibition ([1]; filed as modulator) [%] | Activity (MCF7 [2]) [%] | inhibition ([3]; filed as modulator) [%] | inhibition [1] [%] | inhibition [3] [%] | Activity (MCF7 [4]) [%] |
| --- | --- | --- | --- | --- | --- | --- |
| Oc1ccc(C(=C(Cn2ccnc2)c2ccccc2)c2ccc(O)cc2)cc1 | > 90 | 26 | > 90 | – | – | – |
| N#CCC(=C(c1ccc(O)cc1)c1ccc(O)cc1)c1ccc(O)c(F)c1 | – | – | – | 0 | 0 | – |
| Oc1ccc(C(=C(Cn2ccnc2)c2cccc(O)c2)c2ccc(O)cc2)cc1 | – | – | – | 29 | 0 | – |
| CCC(=C(c1ccc(O)cc1)c1ccc(OCCN)cc1)c1ccccc1 | – | – | – | – | – | 33 |
| CC/C(=C(\c1ccc(O)cc1)c1ccc(OCCN(C)C)cc1)c1ccccc1 | – | – | – | – | – | 10 |
| CCC(=C(c1ccc(O)cc1)c1ccc(O)cc1)c1ccccc1 | > 90 | – | 80 | – | – | – |
| Oc1ccc(C(Cn2cncn2)=C(c2ccc(O)cc2)c2ccc(O)cc2)cc1 | 40 | – | 45 | – | – | – |
| N#CCC(=C(c1ccc(O)cc1)c1ccc(O)cc1)c1ccc(O)cc1 | – | – | – | 3 | 0 | – |
| N#CCC(=C(c1ccc(O)cc1)c1ccc(O)cc1)c1ccccc1 | 49 | – | 56 | – | – | – |
| Nc1cccc(C(Cn2ccnc2)=C(c2ccc(O)cc2)c2ccc(O)cc2)c1 | 71 | – | 60 | – | – | – |
| Oc1ccc(C(=C(Cn2cnnc2)c2ccc(O)c(F)c2)c2ccc(O)cc2)cc1 | – | – | – | 0 | 0 | – |
| Oc1ccc(C(=C(Cn2cncn2)c2ccccc2)c2ccc(O)cc2)cc1 | – | – | – | 33 | 12 | – |
| Oc1ccc(C(Cn2ccnc2)=C(c2ccc(O)cc2)c2ccc(O)cc2)cc1 | > 90 | 26 | > 90 | – | – | – |
| Nc1ccc(C(Cn2cncn2)=C(c2ccc(O)cc2)c2ccc(O)cc2)cc1 | – | – | – | 2 | 0 | – |
| Oc1ccc(C(=C(Cn2ccnc2)c2ccc(O)c(F)c2)c2ccc(O)cc2)cc1 | > 90 | 26 | > 90 | – | – | – |
| Oc1ccc(C(=C(Cn2cncn2)c2ccc(O)c(F)c2)c2ccc(O)cc2)cc1 | – | – | – | 0 | 2 | – |
| Oc1ccc(C(Cn2cnnc2)=C(c2ccc(O)cc2)c2ccc(O)cc2)cc1 | > 90 | – | > 90 | – | – | – |
| Nc1ccc(C(Cn2cnnc2)=C(c2ccc(O)cc2)c2ccc(O)cc2)cc1 | – | – | – | 36 | 13 | – |
| N#CCC(=C(c1ccc(O)cc1)c1ccc(O)cc1)c1ccc(N)cc1 | – | – | – | 0 | 0 | – |
| Nc1ccc(C(Cn2ccnc2)=C(c2ccc(O)cc2)c2ccc(O)cc2)cc1 | > 90 | 26 | > 90 | – | – | – |
